Test system: MS2 coat protein
Test: apparent Kd, MS2 coat protein; higher = weaker binding; RNA-MaP array
Outline: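 Binding of fluorescently labeled MS2 coat protein, at 1.5 nM to 3 μM and room temperature, was measured with or without input ligand on designed RNAs transcribed on an Illumina sequencing chip from sequenced DNA templates. Apparent Kd was defined as the median of per-cluster binding-curve fits. No design measured on fewer than 10 clusters was kept.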

[1] = designed as: ON switch for flavin mononucleotide, no ligand
[2] = ligand present: flavin mononucleotide, designed as: ON switch for flavin mononucleotide
[3] = designed as: OFF switch for flavin mononucleotide, no ligand
[4] = ligand present: flavin mononucleotide, designed as: OFF switch for flavin mononucleotide
[5] = designed as: ON switch for tryptophan, no ligand
[6] = ligand present: tryptophan, designed as: ON switch for tryptophan

Sequence | apparent Kd [1] | apparent Kd [2] | apparent Kd [3] | apparent Kd [4] | further results
AUUACCCCAUGAGGAUAUCCAAUAAGGAGAGACAUGAGGAUCACCCAUGUCGACGGACGCAUACAGGAGAAGGCAUGGACUAGC | 13.6 nM | 7.54 nM |  |  | 
AUUGUGAACCUGAUCGUAUAAUGUAGCGAUACCAGUAUAAUACAUUACCCUUGGCAGCGCGACACAUGAGGAUCACCCAUGUAAG |  |  |  |  | apparent Kd (designed as: OFF switch for theophylline, no ligand): 26.5 nM; apparent Kd (ligand present: theophylline, designed as: OFF switch for theophylline): 39.4 nM
AUUUAAAAGUUAGGAUAUCUCAUCAGCUCAAUAGAUGACAUGAGGAUCACCCAUGUGACCAAAGGAGAGAAGGAACUCAUAAUG |  |  | 65.1 nM | 31.4 nM | 
CAAAACAUGAGGAUCACCCAUGUAGAUACGUGAAAAUUAUGGGAGGAUAUACAAUAGGACUGUAUGAAGAAGGCCCGAAAGCCA | 20 nM | 18.5 nM |  |  | 
CACGGAAAUCAGAAGGCGCCUACACACGCAUUGCGAGGAUAUGACCGGUCGGUCCACAUGAGGAUCACCCAUGUUAACUAACGC | 16.3 nM | 12.2 nM |  |  | 
CACGGCAUUGAGAAGGGAGUGACAUGGAACUGCUCAGGAUAUCAACACACAUUGUUAAAGAAAACAUGAGGAUCACCCAUGUUC | 11.2 nM | 9.28 nM |  |  | 
CACUUCAUAAUAGGAUAUCAUGGAUGACAUGAGGAUCACCCAUGUCCGCACUCUUCAACUACACGUGAGAAGGAUUCGCGGGUC | 194 nM | 130 nM |  |  | 
CAGAACAACGAAGGAUAUGCGAAACAUGAGGAUCACCCAUGUGUGGUUUUACUCAAACACCUGUCGCAGAAGGUCGCGUAACGA |  |  | 37.9 nM | 31.1 nM | 
CAGUGAGAGUCGGCCGCCACUUAACGCAAGUAGCGCAACCCAAAACAUGAGGAUCACCCAUGUCGAAGGACCGGGACAAUGAGCG |  |  |  |  | apparent Kd [5]: 12.9 nM; apparent Kd [6]: 12.2 nM
CAGUUACAUGAGGAUCACCCAUGUUUUUAACGCAGAGGAUAUCCGGUGGUUAAUGGCUCAGGAGAAGGCUGUGGUC | 16.3 nM | 9.37 nM |  |  | 
CAUCAAAAGCUAGGAUAUACCUAGAGUACCGGAACAUGAGGAUCACCCAUGUUAGAGUGAUGCUGGUAGAAGGAGCUGGUAAAG | 31.9 nM | 15.8 nM |  |  | 
CAUUCACUAACUCCACAUGAGGAUCACCCAUGUUGAGGUCCGAGAAGGUGCACUACGUGGGAGCGCAAGGAUAUCGCCUAGUAA | 9.84 nM | 7.64 nM |  |  | 
CCACGCUCAGUUAGGAUAUGAUCCAUUACCAGUGAUCAGAAGGAACAUGAGGAUCACCCAUGUACAGUACGAGA |  |  | 9.62 nM | 14.2 nM | 
CCCAUACAUGAGGAUCACCCAUGUGUUGAUACCAGCAUAUGUAGAUGCCCUUGGCAGCAAGCUUGGGUCACUGGAAAACAUCUAA |  |  |  |  | apparent Kd (designed as: ON switch for theophylline, no ligand): 25.9 nM; apparent Kd (ligand present: theophylline, designed as: ON switch for theophylline): 56.5 nM
CCGCGCACUGGAGGAUAUAAUCGAACAUGAGGAUCACCCAUGUUAGACGUGGUACGAGCGUUCCAUUAGAAGGCCACUCUGCGU |  |  | 27.1 nM | 52.8 nM | 
CCGCGUGCGGAAGGAUAUAUCCUAUGUUAGGAAAAUAACACAUGAGGAUCACCCAUGUCGAAGAGAUAGAAGGUCCGACAUACA | 29.5 nM | 14 nM |  |  | 
CCUUAUUCAUAGAAGGAGUUCAUCCUACGUGGACUAGGAUAUAUAUUCGACAUGAGGAUCACCCAUGUAUCUGAGAUCGUGGUA |  |  | 29.3 nM | 26.2 nM | 
CGCUCGCGGCGGAAGGAUAUGUCUAUCCGGACAUGAGGAUCACCCAUGUAUGGGUACUUGCUGCAACAGAAGGUCCGUAUUAUAUG | 290 nM | 120 nM |  |  | 
CGCUGCCGAAGAGGAUAUCCCACGACCCAAACUGGAGAAGGCUUUAGGUUUUGCCGACAUGAGGAUCACCCAUGUGUCAGUGCA |  |  | 13.1 nM | 11.4 nM | 
CGCUGUUGGCAGGAUAUAUUCGCAGCCCAGGCAAUAGAAGGGCCGACAUGAGGAUCACCCAUGUGUCUACAGGG |  |  | 117 nM | 341 nM | 
CGGAAGUGCAGCGCUUAAAGUACAUGAGGAUCACCCAUGUGAAAGGAUAUAUCGAAGUCAAAAUAAUAGAAGGUUCAGUGGGAU |  |  | 22.6 nM | 21.1 nM | 
CGGAGUAUGACGGCCGCCACUUGCCGGGCGCAGCUGGCUGCUUGACAUGAGGAUCACCCAUGUCCAAGGACCGGGUCAUUCCUCG |  |  |  |  | apparent Kd [5]: 121 nM; apparent Kd [6]: 83.9 nM
CGGCAACUGUAGAAGGAGCAUCCCACAUCUAAGCUAGGAUAUACGUAAUGUAUGUACAUGAGGAUCACCCAUGUGUGCACCAGG |  |  | 26.4 nM | 24.2 nM | 
CGGGCCAUCUAAGGAUAUUUGCCGGCCCGAAGACAUGAGGAUCACCCAUGUGUGAACGGAUGUCGAAAGAAGGUAGACCUGGUC | 300 nM | 206 nM |  |  | 
CGUGGCAAUCAAGGAUAUCACUUCUAGAUACCGUGAGAAGGUGAGCGUCUCUGCAAAGAGCGGGACAUGAGGAUCACCCAUGUA | 255 nM | 162 nM |  |  | 
CUAAUUAUCGAGAAGGAACGACGCAUCACCGAUCUAGCACACAUGAGGAUCACCCAUGUACACCGUUAGGAUAUCGCAAACCAG |  |  | 8.46 nM | 9.82 nM | 
CUACCAAAUUGAGGAUAUAGCCUGGGAGAACCAAGUUCCAUGAAAUACAUGAGGAUCACCCAUGUCUAGAAGGCAACAAUGGCC |  |  | 92.4 nM | 145 nM | 

Sequence | apparent Kd [1] | apparent Kd [2] | apparent Kd [3] | apparent Kd [4] | further results
CUCCUGGCAGGAUAUACAUGAGGAUCACCCAUGUUCCGAGCGUCCCAAACGACACGGUGUAGAAGGGCCAAGAU |  |  | 12.8 nM | 17.3 nM | 
CUCUUGCGGUUAGGAUAUUCCCUUGAAAACAAUGAAGAAGGAACCAGAUGAUCACAUGUCCUACAUGAGGAUCACCCAUGUUAA |  |  | 353 nM | 211 nM | 
CUGUGAGUAGGAUAUGAUCACAAGUACAUGAGGAUCACCCAUGUGUGGCUCUGUACCGCCUCAGAAGGACUCGUCU |  |  | 28 nM | 94.8 nM | 
CUUAACAAAGGAUAUACACAAAUGAUUAAGGUGCCGGGAAAACAUGAGGAUCACCCAUGUAGAAGGUUGUAACA |  |  | 8.1 nM | 7.75 nM | 
CUUCAGGGUGCGGCCGCCACUUAUUAGGUGCUUGCGACGCCAGCACAUGAGGAUCACCCAUGUUCAAGGACCGGGCACCACCUUU |  |  |  |  | apparent Kd [5]: 11.5 nM; apparent Kd [6]: 12.6 nM
CUUGGCGCUCAGAAGGCCGUCCAUGCACGCGCUAGGACAUGAGGAUCACCCAUGUAUCUAUGGACGGAGGAUAUGAUUCUCUCG | 20.4 nM | 8.75 nM |  |  | 
CUUUUACAUGAGGAUCACCCAUGUUGUACAGGGUUAGGAUAUCUUAAUGUUAAGUUAAUGAGAGAAGGAACAGUCA | 149 nM | 94.8 nM |  |  | 
GAACAACAUGAGGAUCACCCAUGUGACAGCCGUCAAGGAUAUUCCGGGAAAGGAGGUCCGGAAGAAGGUGAUCGUA | 265 nM | 341 nM |  |  | 
GAACUGUGAGGAUAUACAUGAGGAUCACCCAUGUUUGUGUUGGCACGCACUCGGGCAAGUAGAAGGCACAGAUG |  |  | 44 nM | 73.7 nM | 
GAAUCAUGACAGAAGGCACGGAAUACCCGGCUGUGAGGAUAUGUUUGAAAACAGACAUGAGGAUCACCCAUGUCCGAAGUGUCU |  |  | 301 nM | 555 nM | 
GAAUGAAGCGAGAAGGGACCAAAUGGGCAGAAACUACAUGAGGAUCACCCAUGUAAAAUAGAUAGUCAGGAUAUCGGAAGAAAG |  |  | 36.4 nM | 31.8 nM | 
GACAUGAGGAUCACCCAUGUGAAAUUCAUGGCGAUAACAUCUGAGGAUAUGUGCAGCCGAGGAAGACAGAAGGCAGAAACACAA |  |  | 117 nM | 119 nM | 
GACCACAUGAGGAUCACCCAUGUCUUGGUCCGAGGACCGGUACGGCCGCCACUCGAGAGCCGUACAAAUAAACGGAGUGCCAUCA |  |  |  |  | apparent Kd [5]: 15.9 nM; apparent Kd [6]: 13.5 nM
GACGCGAGCGCACUUACAUGAGGAUCACCCAUGUGUUCCGAAAGAAGGGCUAGUGUACCCGCAGAGCAGGAUAUUUCGAUUUGC | 186 nM | 121 nM |  |  | 
GACGGCUCGACGGCCGCCACUCCCUCCGACUGAAGGCACAGUGGACAUGAGGAUCACCCAUGUCCGAGGACCGGGUCGAUCCUGG |  |  |  |  | apparent Kd [5]: 17.7 nM; apparent Kd [6]: 17.6 nM
GACGUGGAGUCAGGAUAUCGACGACAUUCUUAGCGAGAAGGGACCUAGCUUAGAUCAACAUGAGGAUCACCCAUGUCGAGUUUC |  |  | 21.7 nM | 20.4 nM | 
GCGAAGCAAGGAUAUGCCCGGCGAUACAUGAGGAUCACCCAUGUGAUGUAGUUAGUUGUAGCAGAAGGUGCGCGAU |  |  | 17.6 nM | 11.4 nM | 
GCGCGCGUAGUCAGGAUAUGGUAUAAGUAACUUGGCCAGAAGGGACAUGAGGAUCACCCAUGUGCAUUGCUAGC |  |  | 9.16 nM | 9.47 nM | 
GCGUGGCACUGCAUACACACAUGAGGAUCACCCAUGUAUAGUAGAAGGUUCUUCAGCGGGAACAGAAAGGAUAUACUGAUAGAU | 7.74 nM | 7.42 nM |  |  | 
GCGUUUGCCAAAGGAUAUCAACAUGUGUUGCUUGCAUUCCUAUACAUGAGGAUCACCCAUGUGGCUGAGAAGGUUGAACACUGG | 18.2 nM | 14.1 nM |  |  | 
GCUAGUUCACAGAAGGCGUCCGUGGGUGGCGCCUUACAUGAGGAUCACCCAUGUCAACCGUGCGACGAGGAUAUGUCAAUCGCA |  |  | 22.5 nM | 21.6 nM | 
GCUGACCAGGAGAAGGGAUACGGUCUCCUUGUGGAAAUGAACAUGAGGAUCACCCAUGUAUUAGAUCAGGAUAUCCAAUGGAGG |  |  | 13.4 nM | 14.4 nM | 
GCUGCACAUUCGGCCGCCACUGCUGUUACAGGAAGCUAUAGCUCACAUGAGGAUCACCCAUGUCCCAGGACCGGGAAAGUAUGGA |  |  |  |  | apparent Kd [5]: 72.9 nM; apparent Kd [6]: 65.9 nM
GCUGUAGAAGGAUAUCACAGGAUGGACAUGAGGAUCACCCAUGUUCUUUACUCCGCACCUUGAGAAGGUCUAAGUC |  |  | 6.27 nM | 5.88 nM | 
GGAAGUAGAUGUCAGGAUAUCAAAAGCAUAACAUGAGGAUCACCCAUGUCCAAAAGGCAGAGAAUUGAGAAGGGACGUAGGUUACA | 42.2 nM | 14.4 nM |  |  | 
GGAUAAACUCAGAAGGAACGGCUCAAGUAAUAGUAAGGAUAUGACUGUAGGACUACAUGAGGAUCACCCAUGUUGAUGAAACAG | 8.03 nM | 7.91 nM |  |  | 
GGAUCACAUGAGGAUCACCCAUGUAAAGACGAUACAGGAUAUGACAGAACACGCAUCGUUUCAGAAGGGUAUAGUG | 66.9 nM | 47.6 nM |  |  | 

From the EternaBench riboswitch data
